Measurements published in the EternaBench riboswitch data.

Test system: MS2 coat protein
Experiment: apparent Kd, MS2 coat protein; higher = weaker binding; RNA-MaP array; FMN 200 µM where present
How it was run: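 The titrant was SNAP-549-labelled MS2 coat protein, run from 0.7 or 1.5 nM in doubling steps to 3 µM. It was applied to designs transcribed by stalled E. coli RNA polymerase on Illumina sequencing-chip clusters, without ligand first and then with constant ligand, in 100 mM Tris-HCl pH 7.5, 80 mM KCl, 4 mM MgCl2, BSA, DTT, yeast tRNA and Tween-20. The apparent Kd is the median of filtered per-cluster binding-curve fits, with green signal normalised to red-channel RNA signal and control-cluster median Fmax.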

[1] = designed as: OFF switch for flavin mononucleotide, no ligand
[2] = ligand present: flavin mononucleotide, designed as: OFF switch for flavin mononucleotide
[3] = designed as: ON switch for flavin mononucleotide, no ligand
[4] = ligand present: flavin mononucleotide, designed as: ON switch for flavin mononucleotide

Row | Sequence | apparent Kd [1] | apparent Kd [2] | apparent Kd [3] | apparent Kd [4]
1 | GGCCGUAAUAAGGAUAUCACUAGCUUCGGCUAGUGAGAAGGUAUUACAUGAGGAUCACCCAUGUGGUCAGGCCA | 279 nM | 730 nM | – | –
2 | AGAUAUGAUGCAGGAUAUCUAUCUUGAAUGAGGAGAGAAGGGCAAGUAGAUAGAUAAGCCUCAUGACAUGAGGAUCACCCAUGU | 14.8 nM | 15.2 nM | – | –
3 | GUCGGAAACGACAAAAGUAGCAUAGGAGAAGGCAUGUCAAAGACAUGAGGAUCACCCAUGUAGCAUGAGGAUAUCCUAUGCUAC | – | – | 5.24 nM | 4.97 nM
4 | GUCAUUUAUGUAGGAUAUGCGAGGCGAGCCUGAGCAGAAGGACAUGAGGAUCACCCAUGUAUUGCGGUUUAUGUUCAGAUCGCU | 16.3 nM | 19 nM | – | –
5 | UUACUAUUACAGAAGGUUAAAUAAUAUAUAAAUGAAGGAUAUGUGACAUGAGGAUCACCCAUGUUUCACCCACAUGAGGAUCAU | 8.62 nM | 7.41 nM | – | –
6 | UGUCCAUAGCAGAAGGACAUAAAUACAUGACCAAACAUGAGGAUCACCCAUGUAGGAUAUGCUAUGGACUAAGAGCGAAAGCUC | 6.6 nM | 9.31 nM | – | –
7 | AAAGUUGGUAGGCCCUCGGCACAUGAGGAUCACCCAUGUAAGGAGGAUAUGCCCGGUACCCGCUGGCAGAAGGCCUUAUAAGAA | 12.2 nM | 110 nM | – | –
8 | UGUCGGAGCAGAGGAUAUUACAUGAGGAUCACCCAUGUAUGAACCAAUAGCUGGAAACAGCAAUGUAAGAAGGCUGCUCCGACC | 12 nM | 153 nM | – | –
9 | AGGUAAACCACAGGAUAUGGCUAGUAUAACUAGCCAGAAGGGUGGUCGAAACCAUGUAAAUACAUGAGGAUCACCCAUGUGUCC | – | – | 400 nM | 131 nM
10 | GAUCGCCGUGUCAGGAUAUCUUGUGUACCCACGUUAGAGAAGGGACAUGAGGAUCACCCAUGUACCCUGGUUUU | 17.6 nM | 19.2 nM | – | –
11 | GUAUAUCACUCAGGAUAUCUGUAAUUUAUUGAAACAUGAGGAUCACCCAUGUUCAUAAAUUUAUAGGAGAAGGGAGAGAUAUAC | – | – | 4.39 nM | 4.58 nM
12 | UGUGCGUAUGUGAGGAUAUGCUGGUCCUUGGAUCAGCAGAAGGCACAUGAGGAUCACCCAUGUGGUGUCGUACU | 296 nM | 25.7 nM | – | –
13 | GUCGUGUGAGGAUAUGAUUAAUAGACGGGAUUGCGACUGCAUCAGAAGGCACAUGAGGAUCACCCAUGUAUGAA | 19.4 nM | 63.5 nM | – | –
14 | GUGGACGUCGUAGGAUAUGUAGGAUAUUCCUACAUGAGGAUCACCCAUGUUUACAUGGAAGAAGGACAGAAGGACGAUGUCCAG | – | – | 992 nM | 16.2 nM
15 | UAUAUGUCAGGAUAUUGAUUGGGAUGGAAUUUAGUUUUGGUUAAGAAGGGACAUGAGGAUCACCCAUGUUCCUC | 17.1 nM | 18.4 nM | – | –
16 | AGAAAGAAGCAAGGAUAUUGUAAGGUUAAUGUACAAGAAGGUGCUGUUUAUGUCUCUUAACAUGAGGAUCACCCAUGUUUUGGU | – | – | 19.2 nM | 18.8 nM
17 | AGUCGGAGCAGAGGAUAUAUACAUGAGGAUCACCCAUGUGAAUGAAUAAGCUGGAAACAGCAUGUAUAGAAGGCUGCUCCGACA | 352 nM | 603 nM | – | –
18 | UUUAAGUCAGGAUAUCGUUAAUUUAAUUAUUUAUUUUAGUUCGAGAAGGGACAUGAGGAUCACCCAUGUAAUUU | 40.5 nM | 63.1 nM | – | –
19 | AUGCCCUGAGGAUAUCUCAUCCCGCACAUGAGGAUCACCCAUGUUCUUCUCCGGGUUCCGAGAGAAGGCAGGCCUA | 157 nM | 81.9 nM | – | –
20 | CUUGGCUAGGAGAAGGGCUAGAGUGUGAUAUAUUUGCCCGCGAGCACAUGAGGAUCACCCAUGUAGCAGGAUAUCCAAGCCGGU | 7.4 nM | 17.4 nM | – | –
21 | ACAUUUAAUACAGGAUAUGUUAGUAUACAGUAGAUUGGUUAUUACACAACAACAGAAGGGUAGAACAUGAGGAUCACCCAUGUA | – | – | 85.1 nM | 55.3 nM
22 | AUCAGCUUGACAGGAUAUACAUGACUGCGAAAGCAGUCUAUCUUAAUAACAUGAGGAUCACCCAUGUAGAAGGGUCGAGCUGAU | 17.8 nM | 27 nM | – | –
23 | UUAUCUCAUGAGAAGGACAUGAGGAUCACCCAUGUAGGAUAUCAUGGGUCAGAGGAAUUGAAUCUUCGGAUUCAAUUACUCUUC | – | – | 72 nM | 12.2 nM
24 | CGGUCACAUGAGGAUCACCCAUGUACCUACGCGAUGAAGUCGCAGGAUAUCCAUUACUUUACGUAGGAGAAGGGUGACGCUCGC | – | – | 51.1 nM | 34 nM
25 | CUAGUACAUGAGGAUCACCCAUGUCAGGAUAUUGGAUAUGCCUUGGAAAACAUGUUUACAAGAAGGGACUAUAG | 19.1 nM | 19.6 nM | – | –
26 | CUUUUGUGAGGAUAUUAGUAGUAAAUAAAUAAAUUUACUACUGAGAAGGCACAUGAGGAUCACCCAUGUUCCUC | 36.7 nM | 328 nM | – | –
27 | AGAUUUGUACAUGAGGAUCACCCAUGUUAAUAGGUGUUUGUCAGAAGGCAUUAAUAGAGAUUUAAUGAGGAUAUGAUGUUACAA | – | – | 49.3 nM | 35.2 nM
28 | AGAUGACAAAGUCAUCUCGCUUUGACAUGAGGAUCACCCAUGUAGGAUAUAUUAAUCAAAGAUUAAUAGAAGGACAUGUUUCUG | 87.1 nM | 172 nM | – | –

Row | Sequence | apparent Kd [1] | apparent Kd [2] | apparent Kd [3] | apparent Kd [4]
29 | AUCAGCUCGUCAGGAUAUACGUCAGUGCGUCAGCAGUGUGGUAAGAUCACAUGAGGAUCACCCAUGUAGAAGGGACGAGCUGAU | 161 nM | 621 nM | – | –
30 | GUGCGGUGAGGAUAUACGUAGGUGAAAAUCUGUGUGUUCCUACAUGAGGAUCACCCAUGUAGAAGGCAUGUCAC | 53.5 nM | 143 nM | – | –
31 | UUGGAAGUCGUAGGAUAUGUAGGAUAUUCCUACAUGAGGAUCACCCAUGUUGACAUGGAAGAAGGACAGAAGGACGAUGUCCAU | – | – | 642 nM | 6.99 nM
32 | UUCUCGAUGUAGAAGGCCGCGUCCGGCUCACGCGGAGGAUAUACAUGAGGAUCACCCAUGUGUUUGUGGCUUAUAUGGUACGAA | 43 nM | 212 nM | – | –
33 | GAUACGUCAGGAUAUCUGAUGUCUAACUUCGGUUAGACAUCAGAGAAGGGACAUGAGGAUCACCCAUGUAUCAG | 50.4 nM | 61.1 nM | – | –
34 | AGCUACGUUUCGUAGCAGCUAGGUGAGGAUAUUCAAUUGUUCACAUGAGGAUCACCCAUGUAUGUGAAGAAGGCGCCUAGAAAG | – | – | 7.16 nM | 5.34 nM
35 | GUCAUACAUGAGGAUCACCCAUGUAAGGAUAUGCUAGCGGUCGGAAGACUGACUGCUAGCAGAAGGUACAUGAU | 67.1 nM | 92.5 nM | – | –
36 | AACUCGUCAGGAUAUGCGCACAGAUAAUACGCUUCACAAUUGCAGAAGGGACAUGAGGAUCACCCAUGUAAAUA | 36.3 nM | 26.8 nM | – | –
37 | CGAUGACACAGUCAUCCAAUACGAACAUGAGGAUCACCCAUGUAGGAUAUGCUACUCACAGAGUAGCAGAAGGACAUGUGCCUU | 41.4 nM | 182 nM | – | –
38 | GGAGCACAUCAAUACAUGAGGAUCACCCAUGUCGAAUGAUAUGAGGAUAUGCAUCGGAAAACGAUGUAGAAGGCAUAGUGCUCC | – | – | 15.6 nM | 6.27 nM
39 | AUGCAGCCACCACAGGAUAUACGUGGAUCGACAUGAGGAUCACCCAUGUAUAUCCUAAUAAUUGCGUAGAAGGGUGGUCGGCUGG | – | – | 555 nM | 81.8 nM
40 | AUUUAAUUUAGCGAGAUCACAUGAGGAUCACCCAUGUAUAUAUAGGAUAUCAGCUCGUUUAGAGCUGAGAAGGAUAUAUACCGC | 89.8 nM | 147 nM | – | –
41 | UUAUUGUAUGUAGGAUAUGCAUAUUAUUAUUAUGCAGAAGGACAUGAGGAUCACCCAUGUAUAUUAUUAUUAUAUAUUAUAUAU | 32.3 nM | 60.9 nM | – | –
42 | GUGCCUUGGGAGAAGGCCCAAUGCAAAGCAUCGGGAGGAUAUUCAUAUAAUAAAUAAACAUGAGGAUCACCCAUGUGGCACAAA | – | – | 447 nM | 33 nM
43 | AAUCACAUGAGGAUCACCCAUGUGCCAGAAGGCACAAAUCUGCCUGGUGCGCCCGGGCUUCUCUGUGAGGAUAUGGAAAAGAAG | – | – | 309 nM | 76 nM
44 | AAAAGGUGAGGAUAUUCGGCGCCGGGAAGGUUGGUGCGGAUGAAGAAGGCACAUGAGGAUCACCCAUGUAAUAA | 63 nM | 49.1 nM | – | –
45 | GUACUGUAGUGAGGAUAUACGAGUUCGAUAGAACGGCGAUCCAAUUAUACAUGAGGAUCACCCAUGUAGAAGGCACUUCAGUAC | 8.88 nM | 50 nM | – | –
46 | GGUAGAGAGCAGGAUAUCUUGGGUAAGUAUCGUAGAGAAGGGCUCACAUGAGGAUCACCCAUGUGGUCCUAGAU | 12.1 nM | 24.8 nM | – | –
47 | AGAGCCUCGUGAGGAUAUACAUGAGGAUCACCCAUGUAAAUGGAAGAACGGAGGAAACUCCGAAUGUAGAAGGCACGAGGCUCA | 149 nM | 1240 nM | – | –
48 | CAGCGAAAGUAGAAGGCAGUACUGAUACAGUACUGAGGAUAUACAUGAGGAUCACCCAUGUACUUCAGCUGGAAAUAAAUAAAU | 5.94 nM | 6.97 nM | – | –
49 | UAAACACCCUCAUGUACCUGAGGACAUGAGGAUCACCCAUGUAAGGAUAUAGCCAUUAAAUCUAACUAGAAGGUAUAGGAAAUC | 865 nM | 529 nM | – | –
50 | ACGAGGUCAGGAUAUACGGAGAGAGGGAGUUGGUUAGGGUAACAUGAGGAUCACCCAUGUAGAAGGGACUAGGG | 48.6 nM | 40.3 nM | – | –
51 | UGGUGUGAAUAGGAUAUGAACUCUGCCAGGAUAUCAGAAGGGUUUACAUGAGGAUCACCCAUGUCAUCCACUGC | 18.8 nM | 18.9 nM | – | –
52 | CCAACGUACAAUUUAGAUCUACAUGAGGAUCACCCAUGUACGGAGGAUAUCAGCUCGAAUAGAGCUGAGAAGGCCGAAUUAAUU | – | – | 371 nM | 89.4 nM
53 | CGAUAACAUAGUUAUCCGUAGCGGACAUGAGGAUCACCCAUGUAGGAUAUGUUACUCAACGAGUAACAGAAGGACAUGAGUCUU | 18.1 nM | 114 nM | – | –
54 | AAAUAAAGUACCUUGAUAUCCUCACAUGAGGAUCACCCAUGUCAGGAUAUUUGUCCUAAAAGGACAGAGAAGGGACAAGGUAUA | 5.82 nM | 6.19 nM | – | –
55 | ACAAGAUCAGGAUAUACAUGAGGAUCACCCAUGUUUAUCAAAAAAAGGCUUUCAUCAUGUAGAAGGGAUCUUGU | 99 nM | 126 nM | – | –
